In ChEMBL document CHEMBL5620421, “2,6-Disubstituted 7-(naphthalen-2-ylmethyl)-7H-purines as a new class of potent antitubercular agents inhibiting DprE1” (Eur J Med Chem, 2023) one finds Activity and IC50 data, which are given here for three compounds.

The subject of one test is Enterococcus faecium. Description: Antibacterial activity against vancomycin-resistant Enterococcus faecium assessed as inhibition of bacterial growth at 125 uM incubated for 24 to 48 hrs by microdilution broth method. The note with it: time 24-48 hrs. The format is functional, organism-based. For orientation: Dilution methods test growth across graded concentrations, often in twofold steps.

The test system of another test is Klebsiella pneumoniae. The test can be described thus: Antibacterial activity against ESBL positive Klebsiella pneumoniae C1914 assessed as inhibition of bacterial growth at 125 uM incubated for 24 to 48 hrs by microdilution broth method. The following applies: time 24-48 hrs. The format is functional, organism-based.
Test [1] has as its system Mycobacterium tuberculosis. The test can be described thus: Antitubercular activity against Mycobacterium tuberculosis CNCTC My 331/88 (H37Rv) infected in MONO-MAC-6 cells assessed as inhibition of bacterial growth measured after 48 hrs of incubation by MTT based ELISA. Format: functional, organism-based. The note with it: MONO-MAC-6, 48 h. In a few lines: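 MonoMac6 cells in RPMI-1640 with 10% FBS, 2 mM glutamine and gentamicin, seeded at 6.5 × 10³ cells/well the day before. Treated 48 h at 2.56 × 10⁻³–250 μM in incomplete medium with 1% DMSO. Read by MTT (3.5 h), formazan in DMSO, absorbance at 540/620 nm. IC50 from dose-response curves.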
A general note: ELISA stands for enzyme-linked immunosorbent assay.

Test [2] concerns Mycobacterium tuberculosis. Description: Antitubercular activity against Mycobacterium tuberculosis CNCTC My 331/88 (H37Rv) infected in MONO-MAC-6 cells assessed as reduction in colony forming unit growth at 25 uM measured after 48 hrs of incubation by MTT based ELISA relative to control. The format is functional. Set-up: scale not given: the % may be the effect or the level left.

The structures appear in SMILES notation. Active and inactive are the calls of the source. No cut-off for these calls is given here.

As to `CCOc1nc(N2CCOCC2)nc2ncn(Cc3ccc4ccccc4c3)c12`, the result with Enterococcus faecium and in the test with Klebsiella pneumoniae was inactive.
As a reminder, the IC50 is the concentration at which inhibition is half-maximal. On to `CCNc1nc(N2CCOCC2)nc2ncn(Cc3ccc4ccccc4c3)c12`, for which the outcome in the test on Enterococcus faecium and in the test on Klebsiella pneumoniae was inactive. For the same compound, the IC50 in test [1] was determined as 57 µM. The Activity entry in test [2] is listed as “>=80%”.
For `Nc1nc(N2CCOCC2)nc2ncn(Cc3ccc4ccccc4c3)c12`, the result in the test with Enterococcus faecium and in the test with Klebsiella pneumoniae was inactive.
